Drawing on ChEMBL document CHEMBL3822411, “Non-Substrate Based, Small Molecule Inhibitors of the Human Isoprenylcysteine Carboxyl Methyltransferase” (Medchemcomm, 2016), this text covers IC50 for twelve molecules.

Where only a bound is given, the exact number is not on record here.

In the first assay the target is Protein-S-isoprenylcysteine O-methyltransferase (Homo sapiens, UniProt O60725). Put plainly: Inhibition of human isoprenylcysteine carboxyl methyltransferase expressed in yeast His10myc3N-Icmt membranes using AFC substrate and [14C]-SAM and incubated for 30 mins by liquid scintillation counting based methyltransferase vapor diffusion assay. It is filed as cell membranes.
Protein-S-isoprenylcysteine O-methyltransferase, sequence (O60725 whole entry, the tested form may be a part): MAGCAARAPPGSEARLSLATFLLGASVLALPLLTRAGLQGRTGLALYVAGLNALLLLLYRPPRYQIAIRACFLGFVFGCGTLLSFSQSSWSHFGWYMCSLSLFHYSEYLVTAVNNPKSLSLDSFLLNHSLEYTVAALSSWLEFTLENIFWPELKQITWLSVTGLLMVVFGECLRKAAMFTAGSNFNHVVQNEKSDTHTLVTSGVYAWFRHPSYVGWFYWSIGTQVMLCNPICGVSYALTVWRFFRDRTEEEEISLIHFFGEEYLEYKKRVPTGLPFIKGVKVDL
Conditions: not given
The method in brief:
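Crude yeast membranes (5 µg) in Tris-HCl 100 mM pH 7.4 with AFC 10 µM and [14C]-SAM 60 µM, compound at increasing concentrations, 5% DMSO; 37 °C 30 min, stopped with NaOH/SDS. Released radioactivity captured on filter paper over 2.5 h and counted. IC50 from specific activity (pmol/mg/min) versus concentration; three separate experiments in duplicate.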
On to `COC(=O)CCSC/C=C(\C)CCn1cc(CCc2ccc(-c3ccccc3)cc2)nn1`, for which the IC50 came to 0.4 µM.

In turn, `Oc1c(C(c2cccs2)C2CCOCC2)ccc2ccccc12` (stereo not drawn) yielded a 50% inhibitory concentration (IC50) of 18 µM.

In turn, `Oc1c(C(=C2CCOCC2)c2cccs2)ccc2ccccc12` yielded a half-maximal inhibitory concentration (IC50) of 7.7 µM.

`c1ccc(C(=C2CCOCC2)c2cccs2)cc1`: the IC50 is more than 50 µM.

Regarding `Oc1c(C(c2cccs2)C2CCOCC2)ccc2cccnc12` (stereo not drawn), half-maximal inhibition (IC50) required 14 µM.

For the molecule `OC(c1ccccc1)(c1cccs1)C1CCOCC1` (stereo not drawn), the IC50 was more than 50 µM.

`CN1CCC(C(c2ccc3ccccc3c2)c2cccs2)CC1` (stereo not drawn) came in with an IC50 of more than 50 µM.

The molecule `c1ccc(C(=C2CCOCC2)c2ccc3ccccc3c2)cc1` registered an IC50 of more than 50 µM.

`O=C(c1ccc2ccccc2c1)C1CCOCC1` yielded an IC50 of more than 50 µM.

For the molecule `c1ccc2cc(CC3CCOCC3)ccc2c1`, the IC50 is more than 50 µM.

The molecule `c1csc(C(c2ccc3ccccc3c2)C2CCNCC2)c1` (stereo not drawn) gave an IC50 of more than 50 µM.

System in the next assay: not listed separately
Put plainly: Growth inhibition of human MIAPaCa2 cells expressing K-Ras G12C mutant after 5 days by MTT assay. The class given is functional, cell-based. The note with it: MIA PaCa-2, 120 h. The essentials:
(§1)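 MTT read-out; 1,000 cells per well seeded the day before, then medium replaced with inhibitor at increasing concentrations, 0.5% DMSO constant; 5 days at 37 °C. MTT (5 mg/mL solution) added for a further 4 h, formazan dissolved in DMSO, absorbance at 590 nm; mean absorbance per concentration plotted.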
For the molecule `c1csc(C(=C2CCOCC2)c2ccc3ccccc3c2)c1`, the IC50 is 31.9 µM.

System in another assay: not listed separately
Put plainly: Growth inhibition of human PANC1 cells expressing K-Ras G12D mutant after 5 days by MTT assay. It is filed as functional, cell-based. The note with it: PANC-1, 120 h. The essentials: as §1
As to `c1csc(C(=C2CCOCC2)c2ccc3ccccc3c2)c1`, 78 µM corresponded to half-maximal inhibition (IC50).
